Measured values reported in ChEMBL document CHEMBL4007420, “Structural Optimization and Pharmacological Evaluation of Inhibitors Targeting Dual-Specificity Tyrosine Phosphorylation-Regulated Kinases (DYRK) and CDC-like kinases (CLK) in Glioblastoma” (J Med Chem, 2017).
Active and inactive are the calls of the source. The rule behind the calls is not given here.

Key:
[1] = molecular target: T1, Dual specificity protein kinase CLK1 (Homo sapiens, UniProt P49759); test: Inhibition of CLK1 (unknown origin) using KKGRSRSRSRSRSR as substrate after 40 mins in presence of [gamma-33P]ATP by microbeta scintillation counting
Summary of the method: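 CLK1 was assayed with RS peptide substrate at 100 µM ATP.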
Target sequence in this assay (P49759 whole entry): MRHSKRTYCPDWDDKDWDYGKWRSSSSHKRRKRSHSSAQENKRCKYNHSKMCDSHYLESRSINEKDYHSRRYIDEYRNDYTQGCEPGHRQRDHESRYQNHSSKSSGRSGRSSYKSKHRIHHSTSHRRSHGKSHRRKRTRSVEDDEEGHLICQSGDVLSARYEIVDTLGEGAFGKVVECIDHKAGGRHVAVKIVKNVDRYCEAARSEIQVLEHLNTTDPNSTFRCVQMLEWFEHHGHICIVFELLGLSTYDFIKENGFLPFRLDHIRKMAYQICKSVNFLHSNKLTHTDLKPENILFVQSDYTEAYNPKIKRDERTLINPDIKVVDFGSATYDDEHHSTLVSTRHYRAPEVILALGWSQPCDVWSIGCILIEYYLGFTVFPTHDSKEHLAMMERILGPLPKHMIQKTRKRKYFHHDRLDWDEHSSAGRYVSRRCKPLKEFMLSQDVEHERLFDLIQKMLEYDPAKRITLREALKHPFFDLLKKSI

[2] = Cytotoxicity against patient-derived SJH1 cells assessed as reduction in cell viability after 3 days by Alamar blue assay; assay type: functional, cell-based; details: Homo sapiens, SJH1, 72 h
Summary of the method: (§1)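 The patient-derived glioblastoma lines were grown as stem cells under defined conditions to keep the phenotype and genotype of the resected tumours. Viability after treatment was read with Alamar blue.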

A 172 [3] = test: Antimigratory activity in human A172 cells at 5 uM measured up to 20 hrs by wound scratch assay; assay type: functional; details: A 172, 20 h
Summary of the method: (§2)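 Wound-healing migration assay: cell movement across the wound is measured as velocity (µm/h). Compounds were tested at 0, 1.0, 5.0 and 10.0 µM. Values are mean ± SEM of 3 independent experiments.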

[4] = molecular target: T1, Dual specificity protein kinase CLK1; test: Stabilization of CLK1 in human U251 cell lysate at 10 uM preincubated for 1 hr followed by incubation at 40 to 70 degreeC for 3 mins by cellular thermal shift assay
Target sequence in this assay (P49759 whole entry, looked up): as the sequence (P49759 whole entry) above

[5] = molecular target: T2, Dual specificity tyrosine-phosphorylation-regulated kinase 1A (Homo sapiens, UniProt Q13627); test: Binding affinity to DYRK1A in human U251 […] preincubated for 1 hr followed by incubation at 54 degreeC for 3 mins by isothermal dose-response fingerprint assay
Summary of the method: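 Isothermal dose-response fingerprint: intact U251 cells were treated for 1 h across 0–20 µM, then heated at 54 °C. The soluble fraction was extracted with aqueous buffer and DYRK1A was detected by Western blot. Results are mean ± SEM of 2 independent experiments.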

A 172 [6] = test: Antimigratory activity in human A172 cells assessed as velocity of migration at 10 uM measured up to 20 hrs by wound scratch assay (reference value: 2650 to 3123 micrometer/hr); assay type: functional; summary of the method: as §2
U-251 [7] = test: Cytotoxicity against human U251 cells assessed as reduction in cell viability after 3 days by Alamar blue assay; assay type: functional, cell-based; details: U-251, 72 h
A 172 [8] = test: Antiinvasive activity in human A172 cells assessed as velocity of invasion at 1 uM measured up to 20 hrs by matrigel assay (reference value: 2659 to 3047 micrometer/hr); assay type: functional
[9] = Cytotoxicity against patient-derived WK1 cells assessed as reduction in cell viability after 5 days by Alamar blue assay; assay type: functional, cell-based; details: Homo sapiens, WK1, 120 h; summary of the method: as §1
RN1 = test: (§3) Anticlonogenic activity against patient-derived RN1 cells after 10 to 12 days by toluidine blue staining based assay; assay type: functional, cell-based; details: Homo sapiens
Summary of the method: (§4)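 Cells were exposed to compound for 10 days, then colonies were fixed, stained with Toluidine Blue and counted. […] Values are mean ± SEM of 3 independent experiments, each in duplicate, with one-way ANOVA and Dunnett's test against vehicle.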

[10] = as §3; assay type: functional, cell-based, Homo sapiens; summary of the method: as §4
[11] = molecular target: T3, Dual specificity tyrosine-phosphorylation-regulated kinase 2 (Homo sapiens, UniProt Q92630); test: Inhibition of DYRK2 (unknown origin) using woodtide as substrate after 40 mins in presence of [gamma-33P]ATP by microbeta scintillation counting
T3 sequence (Q92630 whole entry): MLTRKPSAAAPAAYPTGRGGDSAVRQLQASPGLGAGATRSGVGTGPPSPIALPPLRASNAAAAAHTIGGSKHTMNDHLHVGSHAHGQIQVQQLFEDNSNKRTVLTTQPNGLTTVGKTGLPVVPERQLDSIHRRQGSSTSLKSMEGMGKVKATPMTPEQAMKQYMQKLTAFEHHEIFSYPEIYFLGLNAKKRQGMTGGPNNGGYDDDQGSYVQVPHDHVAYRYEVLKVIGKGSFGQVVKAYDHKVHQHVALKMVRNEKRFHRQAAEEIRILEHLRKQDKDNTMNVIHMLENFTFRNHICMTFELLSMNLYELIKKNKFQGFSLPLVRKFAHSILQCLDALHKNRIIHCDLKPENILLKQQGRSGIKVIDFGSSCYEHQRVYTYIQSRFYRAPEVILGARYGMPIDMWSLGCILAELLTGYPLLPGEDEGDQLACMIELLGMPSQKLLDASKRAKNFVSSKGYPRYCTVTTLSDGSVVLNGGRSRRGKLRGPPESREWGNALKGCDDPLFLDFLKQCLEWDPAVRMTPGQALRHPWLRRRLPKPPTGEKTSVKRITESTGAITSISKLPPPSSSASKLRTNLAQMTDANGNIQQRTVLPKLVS

[12] = molecular target: T4, Dual specificity tyrosine-phosphorylation-regulated kinase 1B (Homo sapiens, UniProt Q9Y463); test: Stabilization of DYRK1B in human U251 cell lysate at 10 uM preincubated for 1 hr followed by incubation at 40 to 70 degreeC for 3 mins by cellular thermal shift assay
Target sequence in this assay (Q9Y463 whole entry, looked up): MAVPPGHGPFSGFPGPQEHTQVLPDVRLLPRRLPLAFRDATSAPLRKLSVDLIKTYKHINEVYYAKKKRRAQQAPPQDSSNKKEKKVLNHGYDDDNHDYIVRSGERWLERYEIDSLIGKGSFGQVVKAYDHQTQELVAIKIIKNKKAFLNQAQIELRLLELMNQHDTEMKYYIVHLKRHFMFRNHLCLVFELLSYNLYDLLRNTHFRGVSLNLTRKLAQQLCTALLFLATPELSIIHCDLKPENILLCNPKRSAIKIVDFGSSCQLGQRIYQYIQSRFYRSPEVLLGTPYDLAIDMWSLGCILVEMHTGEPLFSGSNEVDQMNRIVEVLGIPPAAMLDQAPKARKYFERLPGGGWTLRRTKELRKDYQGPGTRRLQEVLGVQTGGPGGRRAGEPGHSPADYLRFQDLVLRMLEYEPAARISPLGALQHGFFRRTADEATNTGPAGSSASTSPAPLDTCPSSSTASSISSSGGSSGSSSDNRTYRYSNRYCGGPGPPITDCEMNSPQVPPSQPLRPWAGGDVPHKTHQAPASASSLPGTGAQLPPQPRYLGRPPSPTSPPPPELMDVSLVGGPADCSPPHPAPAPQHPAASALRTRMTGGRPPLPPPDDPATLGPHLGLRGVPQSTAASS

U-251 [13] = test: Anticlonogenic activity against human U251 cells after 10 to 12 days by toluidine blue staining based assay; assay type: functional, cell-based; summary of the method: as §4
[14] = molecular target: T4, Dual specificity tyrosine-phosphorylation-regulated kinase 1B; test: Inhibition of DYRK1B (unknown origin) using woodtide as substrate after 40 mins in presence of [gamma-33P]ATP by microbeta scintillation counting
Target sequence in this assay (Q9Y463 whole entry): as the sequence (Q9Y463 whole entry, looked up) above

A 172 [15] = test: Antiinvasive activity in human A172 cells assessed as velocity of invasion at 10 uM measured up to 20 hrs by matrigel assay (reference value: 2659 to 3047 micrometer/hr); assay type: functional
[16] = Cytotoxicity against patient-derived RN1 cells assessed as reduction in cell viability after 3 days by Alamar blue assay; assay type: functional, cell-based; details: Homo sapiens, RN1, 72 h; summary of the method: as §1
[17] = Antimigratory activity in patient-derived RN1 cells at 5 uM measured up to 20 hrs by wound scratch assay; assay type: functional; details: Homo sapiens, RN1, 20 h; summary of the method: as §2
U-251 [18] = test: Antiinvasive activity in human U251 cells assessed as velocity of invasion at 10 uM measured up to 20 hrs by matrigel assay (reference value: 1151 to 1710 micrometer/hr); assay type: functional
Homo sapiens = organism: Homo sapiens; test: Inhibition of tubulin (unknown origin) polymerization
A 172 [19] = test: Cytotoxicity against human A172 cells assessed as reduction in cell viability after 3 days by Alamar blue assay; assay type: functional, cell-based; details: A 172, 72 h
[20] = molecular target: T2, Dual specificity tyrosine-phosphorylation-regulated kinase 1A; test: Stabilization of DYRK1A in human U251 cell lysate at 10 uM preincubated for 1 hr followed by incubation at 40 to 70 degreeC for 3 mins by cellular thermal shift assay
U-251 [21] = test: Antimigratory activity in human U251 cells assessed as velocity of migration at 10 uM measured up to 20 hrs by wound scratch assay (reference value: 2159 to 2653 micrometer/hr); assay type: functional; summary of the method: as §2
[22] = molecular target: Mitogen-activated protein kinase 14 (Homo sapiens) (UniProt Q16539); test: Stabilization of MAPK p38alpha in human U251 cell lysate at 10 uM preincubated for 1 hr followed by incubation at 40 to 70 degreeC for 3 mins by cellular thermal shift assay
Sequence of Mitogen-activated protein kinase 14 (Homo sapiens) (Q16539 whole entry): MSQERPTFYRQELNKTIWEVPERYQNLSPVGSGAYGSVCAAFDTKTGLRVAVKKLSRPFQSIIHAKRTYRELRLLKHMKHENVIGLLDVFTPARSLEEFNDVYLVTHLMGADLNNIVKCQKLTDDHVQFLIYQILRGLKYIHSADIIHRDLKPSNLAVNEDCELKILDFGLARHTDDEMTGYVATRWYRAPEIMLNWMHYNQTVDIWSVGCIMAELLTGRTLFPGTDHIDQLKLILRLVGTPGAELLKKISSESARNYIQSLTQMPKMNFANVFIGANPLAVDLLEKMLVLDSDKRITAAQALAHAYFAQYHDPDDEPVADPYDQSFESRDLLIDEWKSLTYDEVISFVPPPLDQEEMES

U-251 [23] = test: Antiinvasive activity in human U251 cells assessed as velocity of invasion at 5 uM measured up to 20 hrs by matrigel assay (reference value: 1151 to 1710 micrometer/hr); assay type: functional
[24] = Cytotoxicity against patient-derived JK2 cells assessed as reduction in cell viability after 3 days by Alamar blue assay; assay type: functional, cell-based; details: Homo sapiens, JK2, 72 h; summary of the method: as §1

With `Nc1ccc(-c2cnc3[nH]cc(-c4ccc(O)cc4)c3c2)cc1` the IC50 [1] was 34 nM, the EC50 [2] was 3200 nM and the inhibition at 5 µM (A 172 [3]) was over 75%. The Activity [4] was “Active”, the IC50 [5] was 711 nM and the Activity (A 172 [6]) was 131 um/hr. It also gave an EC50 (U-251 [7]) of 1600 to 4600 nM, an Activity (A 172 [8]) of 2675 um/hr and an EC50 [9] of 900 nM. For the same compound, the Activity (RN1) was “Dose-dependent effect”, the EC50 [10] was 800 nM and the IC50 [11] was 567 nM. For the same compound, the Activity [12] was “Active”, the EC50 (U-251 [13]) was 180 nM and the IC50 [14] was 32 nM. The Activity (A 172 [15]) was 714 um/hr, the EC50 [16] was 1100 nM and the inhibition at 5 µM [17] was over 75%. The Activity (U-251 [18]) was -149 um/hr, the inhibition (Homo sapiens) was “inactive” and the EC50 (A 172 [19]) was 1600 to 4600 nM. The Activity [20] was “Active”, the Activity (U-251 [21]) was 129 um/hr and the Activity [22] was “inactive”. The Activity (U-251 [23]) was 234 um/hr and the EC50 [24] was 8000 nM.
